# ChEMBL document CHEMBL4837218, “Synthesis and in vitro antitumour activity of 4(R)-methyl-3-O-phosphonomethyl-α-l-threose nucleosides” (Eur J Med Chem, 2021)
# Activity calls are given as the source filed them. The calls are words filed in the database; no cut-off is given here.
# Assays:
# MDA-MB-231 [1] = test: Induction of G2/M phase cell cycle arrest in human MDA-MB-231 cells assessed as upregulation of cdc25c protein expression at 9 uM measured after 48 hrs in presence of cdc25c inhibitor, NSC663284 by western blot analysis; type: functional, cell-based
# MDA-MB-231 [2] = test: Induction of apoptosis in human MDA-MB-231 cells assessed as late apoptotic cells at 9 uM measured after 48 hrs by Annexin V-FITC/propidium iodide staining based flow cytometric analysis (reference value: 0.3 %); type: functional
# A549 = test: Antiproliferative activity against human A549 cells assessed as cell growth inhibition measured after 72 hrs by MTT assay; type: functional, cell-based; conditions: A549, 72 h
# Outline: (§1)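 Cells seeded at 3000 exponentially growing cells/well and incubated 12 h at 37 °C. Medium then replaced with fresh medium containing graded compound concentrations for 72 h; 5-FU positive control. MTT (5 mg/mL solution) added for 4 h, formazan dissolved in DMSO, absorbance read at 570 nm (reference 630 nm). Relative percentage inhibition of viable cells calculated; IC50 reported as mean ± standard deviation.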
# MCF7 [3] = test: Induction of apoptosis in human MCF7 cells assessed as late apoptotic cells at 1 uM measured after 48 hrs by Annexin V-FITC/propidium iodide staining based flow cytometric analysis (reference value: 0.6 %); type: functional
# MCF7 [4] = test: Induction of apoptosis in human MCF7 cells assessed as increase in cleaved PARP protein expression at 1 to 4 uM measured after 48 hrs by western blot analysis; type: functional, cell-based; conditions: dose 1-4 µM
# Outline: (§2)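 MCF-7 and MDA-MB-231 breast cancer cells treated 48 h with a concentration series, then lysed for protein. SDS-PAGE on 5–15% gels, transfer to nitrocellulose. Blocked 2 h in 5% nonfat milk/PBS-0.1% Tween 20, primary antibodies overnight at 4 °C, biotin-conjugated secondary 1 h. X-ray film detection with densitometric quantification.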
# MDA-MB-231 [5] = test: Induction of apoptosis in human MDA-MB-231 cells assessed as early apoptotic cells at 9 uM measured after 48 hrs in presence of cdc25c inhibitor, NSC663284 by AnnexinV-FITC/PI staining based flow cytometry (reference value: 7.4%); type: functional
# MDA-MB-231 [6] = test: Cell cycle arrest in human MDA-MB-231 cells assessed as accumulation at S phase at 3 uM measured after 48 hrs by propidium iodide staining based flow cytometry (reference value: 35.54 %); type: functional
# MDA-MB-231 [7] = test: Induction of mitochondrial membrane potential loss in human MDA-MB-231 cells assessed as green fluorescence intensity at 3 uM measured after 48 hrs by JC1 staining-based flow cytometry analysis (reference value: 0.8 %); type: functional
# MDA-MB-231 [8] = test: Cell cycle arrest in human MDA-MB-231 cells assessed as accumulation at G2/M phase at 3 uM measured after 48 hrs by propidium iodide staining based flow cytometry (reference value: 15.46 %); type: functional
# MDA-MB-231 [9] = test: Antiproliferative activity against human MDA-MB-231 cells assessed as growth inhibition measured after 72 hrs by MTT assay; type: functional, cell-based; conditions: MDA-MB-231, 72 h; outline: as §1
# MDA-MB-231 [10] = test: Induction of mitochondrial membrane potential loss in human MDA-MB-231 cells assessed as red fluorescence intensity at 6 uM measured after 48 hrs by JC1 staining-based flow cytometry analysis (reference value: 99.2 %); type: functional
# MCF7 [11] = test: Induction of DNA damage in human MCF7 cells assessed as increase in Chk2 phosphorylation at Thr68 residue at 1 to 4 uM measured after 48 hrs by western blot analysis; type: functional, cell-based; conditions: dose 1-4 µM
# Outline: (§3)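 Cells exposed to graded concentrations for 48 h, then proteins extracted. Run on SDS-PAGE (5–15% gels) and transferred to nitrocellulose. Blocked 2 h in 5% nonfat milk in PBS/0.1% Tween 20, primary antibody overnight at 4 °C, biotin-conjugated secondary 1 h. Visualized on X-ray film with densitometric quantitation; three independent experiments.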
# MDA-MB-231 [12] = test: Induction of apoptosis in human MDA-MB-231 cells assessed as increase in cleaved caspase 3 protein expression at 3 to 9 uM measured after 48 hrs by western blot analysis; type: functional, cell-based; conditions: dose 3-9 µM; outline: as §2
# MCF7 [13] = test: Induction of apoptosis in human MCF7 cells assessed as increase in cleaved PARP protein expression at 4 uM measured after 48 hrs in presence of cdc25c inhibitor, NSC663284 by western blot analysis; type: functional, cell-based
# Outline: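 Four arms per cell line: untreated, test compound, 0.3 µM NSC663284 alone, and combination. Proteins harvested after 48 h and resolved by SDS-PAGE on 5–15% gels, transferred to nitrocellulose. Blocked 2 h in milk/PBS-Tween, primary antibodies overnight at 4 °C, biotin-conjugated secondary. Read on X-ray film with densitometry.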
# MDA-MB-231 [14] = test: Induction of apoptosis in human MDA-MB-231 cells assessed as increase in Noxa protein expression at 3 to 9 uM measured after 48 hrs by western blot analysis; type: functional, cell-based; conditions: dose 3-9 µM; outline: as §2
# MDA-MB-231 [15] = test: Cell cycle arrest in human MDA-MB-231 cells assessed as accumulation at G1 phase at 3 uM measured after 48 hrs by propidium iodide staining based flow cytometry (reference value: 46.28%); type: functional
# MCF7 [16] = test: Potency index, ratio of 5-FU IC50 to test compound IC50 for anticancer activity against human MCF7 cells measured after 72 hrs by MTT assay; type: functional
# Outline: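 MTT assay: 3000 exponentially growing cells per well, 12 h at 37 °C. Medium replaced with compound at a range of concentrations for 72 h. MTT (5 mg/mL stock) added for 4 h, formazan dissolved in DMSO. Absorbance read at 570 nm (reference 630 nm); percent inhibition gives IC50. Index is 5-FU IC50 divided by test-compound IC50.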
# MDA-MB-231 [17] = test: Cell cycle arrest in human MDA-MB-231 cells assessed as accumulation at G2/M phase at 6 uM measured after 48 hrs by propidium iodide staining based flow cytometry (reference value: 15.46 %); type: functional
# MCF7 [18] = test: Cell cycle arrest in human MCF7 cells assessed as accumulation at S phase at 2 uM measured after 48 hrs by propidium iodide staining based flow cytometry (reference value: 25.34 %); type: functional
# MCF7 [19] = test: Induction of apoptosis in human MCF7 cells assessed as increase in cleaved caspase 7 protein expression at 1 to 4 uM measured after 48 hrs by western blot analysis; type: functional, cell-based; conditions: dose 1-4 µM; outline: as §2
# MDA-MB-231 [20] = test: Induction of apoptosis in human MDA-MB-231 cells assessed as late apoptotic cells at 6 uM measured after 48 hrs by Annexin V-FITC/propidium iodide staining based flow cytometric analysis (reference value: 0.3%); type: functional
# MCF7 [21] = test: Induction of mitochondrial membrane potential loss in human MCF7 cells assessed as green fluorescence intensity at 4 uM measured after 48 hrs by JC1 staining-based flow cytometry analysis (reference value: 8.1 %); type: functional
# MCF7 [22] = test: Cell cycle arrest in human MCF7 cells assessed as accumulation at S phase at 4 uM measured after 48 hrs by propidium iodide staining based flow cytometry (reference value: 25.34 %); type: functional
# MDA-MB-231 [23] = test: Induction of DNA damage in human MDA-MB-231 cells assessed as increase in Chk2 phosphorylation at Thr68 residue at 3 to 9 uM measured after 48 hrs by western blot analysis; type: functional, cell-based; conditions: dose 3-9 µM; outline: as §3
# MCF7 [24] = test: Induction of apoptosis in human MCF7 cells assessed as increase in Noxa protein expression at 1 to 4 uM measured after 48 hrs by western blot analysis; type: functional, cell-based; conditions: dose 1-4 µM; outline: as §2
smiles,measurement,setting,value
C[C@H]1O[C@@H](n2cnc3c(N)nc(F)nc32)[C@H](O)[C@H]1OCP(=O)([O-])[O-].[Na+].[Na+],Activity,MDA-MB-231 [1],inactive
same,Activity,MDA-MB-231 [2],16%
same,IC50,A549,3480 nM
same,Activity,MCF7 [3],4.6%
same,Activity,MCF7 [4],Active
same,Activity,MDA-MB-231 [5],5.1%
same,Activity,MDA-MB-231 [6],34.82%
same,Activity,MDA-MB-231 [7],1.4%
same,Activity,MDA-MB-231 [8],20.27%
same,IC50,MDA-MB-231 [9],391 nM
same,Activity,MDA-MB-231 [10],63.8%
same,Activity,MCF7 [11],Active
same,Activity,MDA-MB-231 [12],Active
same,Activity,MCF7 [13],inactive
same,Activity,MDA-MB-231 [14],Active
same,Activity,MDA-MB-231 [15],44.13%
same,Ratio IC50,MCF7 [16],41
same,Activity,MDA-MB-231 [17],28.54%
same,Activity,MCF7 [18],38.69%
same,Activity,MCF7 [19],Active
same,Activity,MDA-MB-231 [20],18.8%
same,Activity,MCF7 [21],58.1%
same,Activity,MCF7 [22],31.16%
same,Activity,MDA-MB-231 [23],Active
same,Activity,MCF7 [24],Active
